Laboratory results as given in ChEMBL document CHEMBL3046255, “Moluccensins R-Y, limonoids from the seeds of a mangrove, Xylocarpus moluccensis” (2012).

Legend:
Type in all cases: functional
Brontispa longissima [1] = assay: Antifeedant activity against third-instar larvae of Brontispa longissima at 1 mg/mL after 48 hr by conventional leaf disk method
Method in brief: (§1)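 Third-instar larvae exposed to test material at 1 mg/mL. Antifeedant rate is given as percent, mean ± SD, and is read after 24 h […] and 48 h […].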

Brontispa longissima [2] = assay: Antifeedant activity against third-instar larvae of Brontispa longissima at 1 mg/mL after 24 hr by conventional leaf disk method; method in brief: as §1
Brontispa longissima [3] = assay: Insecticidal activity against third-instar larvae of Brontispa longissima assessed as mortality at 1 mg/mL after 9 days
Brontispa longissima [4] = assay: Antifeedant activity against third-instar larvae of Brontispa longissima after 24 hr by conventional leaf disk method
Method in brief: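 Value is an AFC50: the concentration giving 50% antifeedant activity against third-instar larvae after 24 h exposure.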

Row | Structure (SMILES) | Activity (Brontispa longissima [1]) | Activity (Brontispa longissima [2]) | Activity (Brontispa longissima [3]) | AFC50 (Brontispa longissima [4])
1 | COC(=O)C[C@H]1C(C)(C)[C@H](OC(C)=O)[C@]2(O)CC3=C4CC(=O)O[C@@H](c5ccoc5)[C@]4(C)CC[C@@H]3[C@@]1(C)C2=O [2-HYDROXYFISSINOLIDE] | 91.5% | 93.7% | 34.4% | 94 µg/mL
2 | COC(=O)[C@H](O)[C@H]1C(C)(C)C(=O)[C@@H]2CC3=C4CC(=O)O[C@@H](c5ccoc5)[C@]4(C)CC[C@@H]3[C@@]1(C)C2=O [6-HYDROXYMEXICANOLIDE] | 69.3% | 76.6% | 20.7% | 
3 | CCC(C)C(=O)O[C@H]1C(C)(C)[C@H]([C@@H](O)C(=O)OC)[C@]2(C)C(=O)[C@@]1(O)CC1=C3CC(=O)O[C@@H](c4ccoc4)[C@]3(C)CC[C@@H]12 (stereo partly drawn) [MOLUCCENSIN S] | 44.1% | 42.3% | 48.2% | 
4 | COC(=O)[C@H](O)[C@H]1C(C)(C)[C@H](OC(=O)C(C)C)[C@]2(O)CC3=C4CC(=O)O[C@@H](c5ccoc5)[C@]4(C)CC[C@@H]3[C@@]1(C)C2=O [MOLUCCENSIN R] | 62.1% | 69.6% | 17% | 
